pIC50: −log10 of the molar value. Blank lines part the entries; values can stand above or below the compound they belong to. Activity calls are given as the source filed them. The calls are words filed in the database; no cut-off is given here.
Experiments:
[1] = test system: RAW264.7; assay: Reduction of IL-6 mRNA expression in LPS-stimulated mouse RAW264.7 cells by RT-PCR analysis; assay type: functional, cell-based
Procedure, shortened: (§1)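 IL-1beta, IL-6 and TNF-alpha mRNA from RAW 264.7 cells quantified by real-time RT-PCR using intron- or exon−exon boundary spanning primers. Results given as mean normalized expression; IL-6 and TNF-alpha levels normalized to 1000 copies of beta-actin.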

[2] = test system: RAW264.7; assay: Reduction of IL-1beta mRNA expression in LPS-stimulated mouse RAW264.7 cells by RT-PCR analysis; assay type: functional, cell-based; procedure, shortened: as §1
[3] = test system: RAW264.7; assay: Cytotoxicity against LPS-stimulated mouse RAW264.7 cells assessed as decrease in total mRNA transcription after 24 hrs by RT-PCR analysis; assay type: cell-based; conditions: raw264.7, 24 h
Procedure, shortened: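 LPS-stimulated RAW 264.7 macrophages co-incubated with test compound at 20−60 μg/mL for 24 h. iNOS mRNA (775 bp) and beta-actin mRNA (513 bp) analysed by semiquantitative competitive RT-PCR, with actin mRNA used to judge any generalized fall in transcription. One representative of three experiments.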

[4] = test system: RAW264.7; assay: Reduction of iNOS mRNA expression in LPS-stimulated mouse RAW264.7 cells after 24 hrs by RT-PCR analysis; assay type: functional, cell-based
Procedure, shortened: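 LPS-stimulated macrophages given compound at 20−60 μg/mL for 24 h. iNOS mRNA (775 bp) measured by semiquantitative competitive RT-PCR against beta-actin mRNA (513 bp). One representative of three experiments.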

[5] = test system: RAW264.7; assay: Reduction of iNOS expression in LPS-stimulated mouse RAW264.7 cells after 24 hrs by Western blot analysis; assay type: functional, cell-based
Procedure, shortened: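 Cells treated with LPS and compound at 10−60 μg/mL for 24 h. Lysates immunoblotted with rabbit polyclonal anti-iNOS, detecting a 130 kD band matched to purified iNOS. Beta-actin (43 kD) used as loading control.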

[6] = test system: RAW264.7; assay: Inhibition of LPS-induced NO production in mouse RAW264.7 cells assessed as reduction in nitrite level after 48 hrs by Griess reagent method in presence of TLR2 agonist pam2CSK4; assay type: functional, cell-based
Procedure, shortened: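 Cells stimulated through TLR2 with Pam2CSK4 (500 ng/mL) and incubated with compound at 30−60 μg/mL for 48 h. Nitrite read-out by Griess reaction.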

[7] = test system: RAW264.7; assay: Inhibition of LPS-induced NO production in mouse RAW264.7 cells assessed as reduction in nitrite level after 24 hrs by Griess reagent method in presence of IFN-gamma; assay type: functional, cell-based
Procedure, shortened: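 Stimulation of the JAK-STAT pathway in RAW 264.7 cells with interferon-gamma at 100 U/mL in the presence of compound. Inducible NO synthesis measured as medium nitrite by Griess reaction.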

[8] = test system: RAW264.7; assay: Inhibition of LPS-induced NO production in mouse RAW264.7 cells assessed as reduction in nitrite level after 24 hrs by Griess reagent method in presence of TLR2 agonist pam2CSK4; assay type: functional, cell-based
[9] = test system: RAW264.7; assay: Inhibition of LPS-induced NO production in mouse RAW264.7 cells assessed as reduction in nitrite level after 24 hrs by Griess reagent method in presence of TLR4 agonist Kdo2; assay type: functional, cell-based
Procedure, shortened: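 TLR4 activation of RAW 264.7 cells with Kdo2-lipid A at 500 ng/mL, together with compound at 30−60 μg/mL for 24 h. Nitrite in the culture medium determined by Griess reaction.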

[10] = test system: RAW264.7; assay: Cytotoxicity against mouse RAW264.7 cells assessed as reduction in mitochondrial respiration by MTT assay; assay type: cell-based
Procedure, shortened: (§2)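 RAW 264.7 cells exposed to compound at 20−60 μg/mL over the course of the experimental procedures. Viability checked by trypan blue exclusion (membrane integrity) and by MTT test (cellular metabolism/mitochondrial respiration).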

[11] = test system: RAW264.7; assay: Cytotoxicity against mouse RAW264.7 cells assessed as reduction in cellular metabolism by MTT assay; assay type: ADME, cell-based; procedure, shortened: as §2
[12] = test system: RAW264.7; assay: Cytotoxicity against mouse RAW264.7 cells assessed as reduction in membrane integrity by MTT assay; assay type: cell-based; conditions: in the assay text read “trypan blue exclusion assay” for “MTT assay”; procedure, shortened: as §2
[13] = target: T1, Nitric oxide synthase, inducible (Mus musculus) (UniProt P29477); assay: Inhibition of iNOS in mouse RAW264.7 cells at 60 ug/ml; assay type: cell-based
T1 sequence (whole entry): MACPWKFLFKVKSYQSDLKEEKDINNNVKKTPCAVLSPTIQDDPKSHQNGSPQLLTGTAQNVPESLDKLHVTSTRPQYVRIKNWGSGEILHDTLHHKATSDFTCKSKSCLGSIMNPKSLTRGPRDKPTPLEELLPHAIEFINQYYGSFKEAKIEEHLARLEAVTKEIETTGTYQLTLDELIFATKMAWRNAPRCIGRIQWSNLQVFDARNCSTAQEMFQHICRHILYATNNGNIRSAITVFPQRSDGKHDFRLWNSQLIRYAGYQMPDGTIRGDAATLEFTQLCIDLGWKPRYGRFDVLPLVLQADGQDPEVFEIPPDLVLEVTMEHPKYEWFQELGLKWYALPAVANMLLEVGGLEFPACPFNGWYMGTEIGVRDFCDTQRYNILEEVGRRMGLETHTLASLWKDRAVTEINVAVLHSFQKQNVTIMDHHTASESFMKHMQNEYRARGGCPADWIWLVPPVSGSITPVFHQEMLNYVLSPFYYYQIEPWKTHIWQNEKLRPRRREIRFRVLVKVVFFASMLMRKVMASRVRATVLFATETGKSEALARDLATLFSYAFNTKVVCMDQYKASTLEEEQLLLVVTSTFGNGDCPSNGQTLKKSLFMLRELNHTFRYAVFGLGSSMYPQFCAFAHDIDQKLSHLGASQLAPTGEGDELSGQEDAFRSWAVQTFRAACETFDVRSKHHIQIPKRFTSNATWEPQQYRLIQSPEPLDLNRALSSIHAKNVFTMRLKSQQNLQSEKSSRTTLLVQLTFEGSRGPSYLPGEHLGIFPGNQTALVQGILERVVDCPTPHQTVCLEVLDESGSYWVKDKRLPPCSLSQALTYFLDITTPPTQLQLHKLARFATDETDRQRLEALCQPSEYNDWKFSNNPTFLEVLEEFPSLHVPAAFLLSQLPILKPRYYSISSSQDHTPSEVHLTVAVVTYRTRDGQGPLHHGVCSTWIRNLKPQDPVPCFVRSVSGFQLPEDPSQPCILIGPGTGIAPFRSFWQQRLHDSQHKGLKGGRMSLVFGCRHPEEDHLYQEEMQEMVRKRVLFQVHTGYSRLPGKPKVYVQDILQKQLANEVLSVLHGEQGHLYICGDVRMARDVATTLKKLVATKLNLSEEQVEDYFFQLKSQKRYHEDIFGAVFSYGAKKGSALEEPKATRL
Procedure, shortened: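 Cytosolic iNOS enzymatic activity assayed with compound at 60 μg/mL final concentration, compared with incubations lacking compound. L-NAME (300 μM) and W1400 (50 μg/mL) served as reference inhibitors.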

[14] = test system: RAW264.7; assay: Inhibition of LPS-induced NO production in mouse RAW264.7 cells assessed as reduction in nitrite level at 60 ug/ml after 24 hrs by Griess reagent method; assay type: functional; conditions: RAW264.7, 24 h
[15] = test system: RAW264.7; assay: Inhibition of LPS-induced NO production in mouse RAW264.7 cells assessed as reduction in nitrite level at 30 ug/ml after 24 hrs by Griess reagent method; assay type: functional; conditions: RAW264.7, 24 h
[16] = test system: RAW264.7; assay: Inhibition of LPS-induced NO production in mouse RAW264.7 cells assessed as reduction in nitrite level at 20 ug/ml after 24 hrs by Griess reagent method; assay type: functional; conditions: RAW264.7, 24 h
[17] = test system: RAW264.7; assay: Inhibition of LPS-induced NO production in mouse RAW264.7 cells assessed as reduction in nitrite level within 24 hrs by Griess reagent method; assay type: functional, cell-based; conditions: for pIC50: RAW264.7, 24 h
[18] = target: Transcription factor p65 (Mus musculus) (UniProt Q04207); assay: Inhibition of NFkappa-B p65 subunit nuclear translocation in LPS-stimulated mouse RAW264.7 cells preincubated for 30mins before LPS treatment by Western blot analysis; assay type: cell-based
Procedure, shortened: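 Macrophages pre-incubated with compound at 20−60 μg/mL for 30 min, then stimulated with LPS for 20 min. Nuclear extracts immunoblotted against NF-κB p65, detected as a 65 kD band.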

[19] = target: T2, Nuclear factor NF-kappa-B p105 subunit (Mus musculus) (UniProt P25799); assay: Inhibition of binding of NFkappa-B p50 subunit to biotinylated consensus sequence in nuclear extract of LPS-stimulated mouse RAW264.7 cells after 1 hr by; assay type: cell-based
T2 sequence (whole entry): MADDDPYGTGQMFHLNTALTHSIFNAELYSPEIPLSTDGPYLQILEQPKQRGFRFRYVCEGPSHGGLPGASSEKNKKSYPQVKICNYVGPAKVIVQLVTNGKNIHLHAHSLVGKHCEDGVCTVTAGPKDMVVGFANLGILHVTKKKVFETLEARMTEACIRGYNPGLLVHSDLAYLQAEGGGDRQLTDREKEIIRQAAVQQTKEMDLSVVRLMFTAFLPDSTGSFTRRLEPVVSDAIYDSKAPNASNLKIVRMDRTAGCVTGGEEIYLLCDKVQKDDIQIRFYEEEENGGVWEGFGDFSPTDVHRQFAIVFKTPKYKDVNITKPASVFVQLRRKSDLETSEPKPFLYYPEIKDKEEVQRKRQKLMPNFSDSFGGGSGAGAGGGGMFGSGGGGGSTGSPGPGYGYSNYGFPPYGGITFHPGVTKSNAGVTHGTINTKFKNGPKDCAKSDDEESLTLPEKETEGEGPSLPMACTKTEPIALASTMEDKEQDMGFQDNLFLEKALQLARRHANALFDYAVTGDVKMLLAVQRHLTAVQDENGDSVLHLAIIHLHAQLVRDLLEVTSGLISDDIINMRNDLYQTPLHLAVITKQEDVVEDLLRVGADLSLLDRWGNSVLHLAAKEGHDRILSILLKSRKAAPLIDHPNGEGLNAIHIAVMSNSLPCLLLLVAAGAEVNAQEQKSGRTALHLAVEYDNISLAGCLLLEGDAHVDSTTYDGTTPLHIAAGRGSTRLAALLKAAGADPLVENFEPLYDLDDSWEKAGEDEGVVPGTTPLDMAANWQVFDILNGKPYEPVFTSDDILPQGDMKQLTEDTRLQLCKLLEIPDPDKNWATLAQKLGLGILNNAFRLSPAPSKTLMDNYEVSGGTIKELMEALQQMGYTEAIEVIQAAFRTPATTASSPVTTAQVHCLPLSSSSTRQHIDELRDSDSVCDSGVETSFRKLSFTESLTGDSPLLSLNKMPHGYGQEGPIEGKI
Procedure, shortened: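 RAW 264.7 cells (1 × 10^6) seeded in six-well plates, with LPS and compound added together for 1 h. Nuclear extracts prepared and binding of NF-κB p50 to a biotinylated consensus sequence read as relative light units.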

[20] = test system: RAW264.7; assay: Reduction of TNFalpha mRNA expression in LPS-stimulated mouse RAW264.7 cells by RT-PCR analysis; assay type: functional, cell-based; procedure, shortened: as §1
[21] = test system: RAW264.7; assay: Inhibition of LPS-induced NO production in mouse RAW264.7 cells assessed as reduction in nitrite level after 24 hrs by Griess reagent method in presence of TLR4 agonist Kdo2
[22] = target: T1, Nitric oxide synthase, inducible (Mus musculus); conditions: RAW264.7, 300 uM
[23] = target: T1, Nitric oxide synthase, inducible (Mus musculus); assay: Inhibition of iNOS in mouse RAW264.7 cells at 50 ug/ml; assay type: cell-based

Sequence of Transcription factor p65 (Mus musculus) (Q04207 whole entry): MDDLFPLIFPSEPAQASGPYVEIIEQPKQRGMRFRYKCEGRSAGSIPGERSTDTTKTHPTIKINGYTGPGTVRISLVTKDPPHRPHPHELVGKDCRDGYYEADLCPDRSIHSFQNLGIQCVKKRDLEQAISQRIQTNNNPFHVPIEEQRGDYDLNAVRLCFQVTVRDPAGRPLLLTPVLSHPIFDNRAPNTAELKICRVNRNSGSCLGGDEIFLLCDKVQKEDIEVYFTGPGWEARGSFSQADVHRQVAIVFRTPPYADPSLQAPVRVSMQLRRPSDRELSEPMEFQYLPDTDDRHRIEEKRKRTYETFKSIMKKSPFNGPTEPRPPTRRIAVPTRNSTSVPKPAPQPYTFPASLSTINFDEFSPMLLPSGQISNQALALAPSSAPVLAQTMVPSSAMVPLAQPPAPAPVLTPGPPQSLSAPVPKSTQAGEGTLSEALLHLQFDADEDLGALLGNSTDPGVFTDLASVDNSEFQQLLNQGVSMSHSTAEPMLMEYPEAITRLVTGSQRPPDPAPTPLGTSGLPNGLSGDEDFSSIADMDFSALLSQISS

inhibition [13]: inactive | pIC50 [17]: 4.75 | inhibition [18]: Dose-dependent effect | inhibition [19]: Active
Structure (SMILES): O=C(O[C@H]1[C@@H]2OC(=O)c3cc(O)c(O)c(O)c3-c3c4cc(c(O)c3O)Oc3c(cc(O)c(O)c3O)C(=O)O[C@H]3C(O)O[C@@H]5COC(=O)c6cc(O)c(O)c(O)c6-c6c(cc(c(O)c6O)Oc6c(cc(O)c(O)c6O)C(=O)O[C@H]1C(O)O[C@@H]2COC4=O)C(=O)O[C@H]5[C@@H]3OC(=O)c1cc(O)c(O)c(O)c1)c1cc(O)c(O)c(O)c1 (stereo not given in full) [OENOTHEIN B]
Activity [1]: Active | Activity [2]: Active | Activity [3]: Non-toxic | Activity [4]: Dose-dependent effect | Activity [5]: Dose-dependent effect | inhibition [6]: Dose-dependent effect | inhibition [7]: inactive | inhibition [8]: Dose-dependent effect | inhibition [9]: Dose-dependent effect | Activity [10]: Non-toxic | Activity [11]: Non-toxic | Activity [12]: Non-toxic | inhibition at 60 µg/mL [14]: 87.9% | inhibition at 30 µg/mL [15]: 64.6% | inhibition at 20 µg/mL [16]: 34.8% | inhibition [17]: Dose-dependent effect | Activity [20]: Active | inhibition [21]: Dose-dependent effect

Structure (SMILES): O=C(O)c1cc(O)c(O)c(O)c1 [GALLIC ACID]
pIC50 [17]: 3.20

Structure (SMILES): COC(=O)[C@@H](N)CCCNC(=N)N[N+](=O)[O-]
inhibition [22]: > 70%

inhibition [23]: > 70%
Structure (SMILES): CC(=N)NCc1cccc(CN)c1

Reference: ChEMBL document CHEMBL2176877, “Inhibition of NF-κB-dependent cytokine and inducible nitric oxide synthesis by the macrocyclic ellagitannin oenothein B in TLR-stimulated RAW 264.7 macrophages” (J Nat Prod, 2012)
